The source made the active and inactive calls. The calls are words filed in the database; no cut-off is given here.
How the values were obtained:
BV-2 [1] = assay: Antiinflammatory activity against LPS-induced mouse BV-2 cells assessed as increase in IL-10 production at 40 uM after 24 hrs by ELISA; format: functional, cell-based
Procedure, shortened: (§1)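 BV2 cells at 5×10^5 cells/mL stimulated with LPS 1 μg/mL; compound at 10, 20 or 40 μM final for 24 h, DMSO in blanks. Supernatant TNF-α and IL-10 measured by sandwich ELISA and PGE2 by competitive ELISA, OD at 450 nm; at least three independent experiments.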

[2] = Antioxidant activity assessed as DPPH radical scavenging activity incubated for 30 mins; format: functional
Procedure, shortened: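 Compound in ethanol at 2.5–40 μM final, mixed 1:1 with 700 μmol/L ethanolic DPPH; 30 min in the dark at room temperature, absorbance at 515 nm. Serotonin used as standard; EC50 from three independent experiments.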

BV-2 [3] = assay: Antiinflammatory activity against LPS-induced mouse BV-2 cells assessed as decrease in iba-1 protein expression at 20 uM after 24 hrs by DAPI staining based confocal laser microscopic method; format: functional, cell-based
Procedure, shortened: (§2)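 Cells on glass slides with compound at 20 μM final for 24 h: C6 with LPS 10 μg/mL stained for GFAP, BV2 with LPS 1 μg/mL stained for Iba-1. Fixed in 4% paraformaldehyde, blocked in 1% BSA/0.3% Triton X-100, primary antibody 1:100 overnight at 4 °C, secondary 1:200, DAPI mount, confocal imaging. Intensity given as % of LPS group, n = 3.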

C6 [4] = assay: Cytotoxicity against rat C6 cells assessed as reduction in cell viability after 24 hrs by MTT assay; format: cell-based; conditions: C6, 24 h
Procedure, shortened: (§3)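 C6 or BV2 cells seeded at 1–5×10^5 per well; after 12 h exposed to 0, 6.25, 12.5, 25, 50 or 100 μM (final, DMSO <0.4%) for 24 h. MTT added for 4 h, dissolved in DMSO, read at 570 nm. IC50 as mean of three independent experiments run in triplicate.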

C6 [5] = assay: Inhibition of LPS-induced NO production in rat C6 cells incubated for 24 hrs by Griess reagent based assay; format: functional, cell-based; conditions: C6, 24 h
Procedure, shortened: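 C6 cells at 5×10^5 cells/mL, LPS 10 μg/mL plus compound at 2.5–40 μM final for 24 h. Nitrite measured with Griess reagent at 540 nm against a NaNO2 standard; IC50 from three repeats.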

C6 [6] = assay: Antiinflammatory activity against LPS-induced rat C6 cells assessed as decrease in GFAP protein expression at 20 uM after 24 hrs by DAPI staining based confocal laser microscopic method; format: functional, cell-based; procedure, shortened: as §2
[7] = biological target: Prostaglandin G/H synthase 1 (Homo sapiens) (UniProt P23219); assay: Inhibition of human COX1 assessed as reduction in PGF2alpha formation using arachidonic acid as substrate incubated for 10 mins by ELISA
[8] = Inhibition of LPS-induced NO production in mouse BV-2 cells incubated for 24 hrs by Griess reagent based assay; format: functional, cell-based; conditions: BV-2, 24 h
Procedure, shortened: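 BV2 cells at 5×10^5 cells/mL, LPS 1 μg/mL plus compound at 2.5–40 μM final for 24 h. Supernatant nitrite measured with Griess reagent for 15 min at room temperature in the dark, 540 nm, against a NaNO2 standard curve; IC50 from three repeats.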

BV-2 [9] = assay: Antiinflammatory activity against LPS-induced mouse BV-2 cells assessed as decrease in COX2 protein expression at 40 uM after 24 hrs by Western blot analysis; format: functional, cell-based
Procedure, shortened: (§4)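 BV2 cells in DMEM with 10% FBS; LPS 1 μg/mL plus compound at 10, 20 or 40 μM final for 24 h. Lysates in RIPA with 1 mM PMSF; 30 μg protein on 8% SDS-PAGE and blotted for iNOS and COX-2, GAPDH as reference; ECL detection and densitometry; at least three independent experiments.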

BV-2 [10] = assay: Antiinflammatory activity against LPS-induced mouse BV-2 cells assessed as decrease in ROS production at 10 to 40 uM after 6 hrs by DCFH-DA fluorescence probe based flow cytometric analysis; format: functional, cell-based; conditions: dose 10-40 µM
Procedure, shortened: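 BV2 cells with LPS 1 μg/mL and compound at 10, 20 or 40 μM for 6 h, then DCFH-DA 20 μM final for 30 min at 37 °C. Washed in cold PBS and read by flow cytometry, excitation 485 nm and emission 530 nm.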

BV-2 [11] = assay: Inhibition of LPS-induced TNFalpha production in mouse BV-2 cells after 24 hrs by ELISA; format: functional, cell-based; conditions: dose 10-40 µM; procedure, shortened: as §1
Homo sapiens = species on record: Homo sapiens; assay: Selectivity index, ratio of IC50 for inhibition of human COX1 to IC50 for inhibition of human COX2
C6 [12] = assay: Inhibition of LPS-induced TNFalpha production in rat C6 cells after 24 hrs by ELISA; format: functional, cell-based; conditions: dose 10-40 µM
Procedure, shortened: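 C6 cells at 5×10^5 cells/mL stimulated with LPS 10 μg/mL; compound at 10, 20 or 40 μM final for 24 h. Supernatant TNF-α measured by sandwich ELISA at 450 nm; at least three independent experiments.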

BV-2 [13] = assay: Antiinflammatory activity against LPS-induced mouse BV-2 cells assessed as decrease in INOS protein expression at 40 uM after 24 hrs by Western blot analysis relative to control; format: functional; design: scale not given: the % may be the effect or the level left; procedure, shortened: as §4
BV-2 [14] = assay: Cytotoxicity against mouse BV-2 cells assessed as reduction in cell viability after 24 hrs by MTT assay; format: cell-based; conditions: BV-2, 24 h; procedure, shortened: as §3
[15] = biological target: Prostaglandin G/H synthase 2 (Homo sapiens) (UniProt P35354); assay: Inhibition of human COX2 assessed as reduction in PGF2alpha formation using arachidonic acid as substrate incubated for 10 mins by ELISA
Sequence of Prostaglandin G/H synthase 2 (Homo sapiens) (P35354 whole entry, looked up): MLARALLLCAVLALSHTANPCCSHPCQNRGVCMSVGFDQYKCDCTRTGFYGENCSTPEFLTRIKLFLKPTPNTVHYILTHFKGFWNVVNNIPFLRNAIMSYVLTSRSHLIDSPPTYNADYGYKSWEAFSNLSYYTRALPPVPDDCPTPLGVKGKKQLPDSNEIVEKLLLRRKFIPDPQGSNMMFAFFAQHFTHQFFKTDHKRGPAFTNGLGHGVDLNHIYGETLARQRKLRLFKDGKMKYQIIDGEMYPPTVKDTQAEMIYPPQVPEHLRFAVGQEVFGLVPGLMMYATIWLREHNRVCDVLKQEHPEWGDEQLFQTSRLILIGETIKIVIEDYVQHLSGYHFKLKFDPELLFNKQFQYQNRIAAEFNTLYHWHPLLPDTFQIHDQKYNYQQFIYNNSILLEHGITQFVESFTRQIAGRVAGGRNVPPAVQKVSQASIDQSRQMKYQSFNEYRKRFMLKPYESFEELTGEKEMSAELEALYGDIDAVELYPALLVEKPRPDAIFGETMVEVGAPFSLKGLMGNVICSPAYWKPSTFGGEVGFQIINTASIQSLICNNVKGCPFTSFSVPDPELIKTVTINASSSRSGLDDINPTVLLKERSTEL

[16] = Induction of apoptosis in LPS-induced hippocampal neuroinflammatory Kunming mouse model at 50 mg/kg, ip administered bid for 6 days by Nissl staining based microscopic method; format: organism-based; conditions: in vivo, 144 h, time 6 day
Procedure, shortened: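 Male Kunming mice (8 weeks, 20–25 g, n = 10/group) were anaesthetised with i.p. chloral hydrate, then given LPS (3 μL of 10 mg/mL) into the lateral ventricle at 0.5 μL/min; sham mice received 3 μL saline. Compound was then given i.p. at 50 mg/kg in saline with 1% methyl cellulose for six consecutive days. Behaviour and deaths were recorded, and hippocampal slices were Nissl-stained.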

Mus musculus = assay: Antiinflammatory activity against LPS-induced hippocampal neuroinflammatory Kunming mouse model assessed as reduction in GFAP level in hippocampus at 50 mg/kg, ip administered bid for 6 days by DAPI staining based microscopic method; format: functional, organism-based; conditions: time 6.0 day

SMILES | IC50 (C6 [4]) [µM] | IC50 (C6 [5]) [µM] | IC50 [7] [µM] | IC50 [8] [µM] | IC50 (BV-2 [14]) [µM] | IC50 [15] [µM] | other results
O=C(NCCc1c[nH]c2ccccc12)c1ccccc1Nc1ccccc1 | 115 | 15.3 | 0.47 | 25.9 | > 100 | 2.62 | Activity (BV-2 [1]): inactive; EC50 [2]: > 100 µM; Activity (BV-2 [3]): Active; Activity (C6 [6]): Active; Activity (BV-2 [9]): Active; Activity (BV-2 [10]): Active; inhibition (BV-2 [11]): Dose-dependent effect; Ratio IC50 (Homo sapiens): 0.18; inhibition (C6 [12]): Dose-dependent effect; Activity (BV-2 [13]): 66%
CN(c1ccccc1)c1ccccc1C(=O)NCCc1c[nH]c2ccccc12 | 28.5 |  |  |  | 7.98 | > 40 | 
O=C(NCCc1c[nH]c2ccccc12)c1cc(Cl)ccc1O | > 100 | > 40 | > 40 | > 40 | > 100 | 10.4 | 
Cc1c(Cl)cccc1Nc1ccccc1C(=O)NCCc1c[nH]c2ccccc12 | 71.1 |  |  |  | 54.6 | 14.5 | 
Cc1ccc2[nH]cc(CCNC(=O)c3ccccc3Nc3ccccc3)c2c1 | 87.9 |  | 27 |  | 64.6 | 1.47 | Ratio IC50 (Homo sapiens): 18.4
Cc1cccc(Nc2ccccc2C(=O)NCCc2c[nH]c3ccc(O)cc23)c1C | 80.5 |  |  |  | 56.4 | 1.4 | 
Cc1ccc2[nH]cc(CCNC(=O)c3ccccc3Nc3cccc(Cl)c3C)c2c1 | 66.1 |  |  |  | 73.7 | 9.72 | 
Cc1ccc(O)c(C(=O)NCCc2c[nH]c3ccccc23)c1 | > 100 | > 40 | > 40 | > 40 | > 100 | > 40 | 
COc1ccc2[nH]cc(CCNC(=O)c3ccccc3Nc3ccccc3)c2c1 | 89.3 | 7.61 | 38.6 | 19.9 | > 100 | 2.76 | Ratio IC50 (Homo sapiens): 14
O=C(NCCc1c[nH]c2ccccc12)c1cc2ccccc2cc1O | > 100 | 13.2 | 39.2 | 59 | > 100 | 2.18 | Ratio IC50 (Homo sapiens): 18
COc1ccc2[nH]cc(CCNC(=O)c3ccccc3Nc3cccc(Cl)c3C)c2c1 | 62.4 |  |  |  | > 100 | > 40 | 
O=C(NCCc1c[nH]c2ccccc12)c1ccc(O)cc1O | > 100 | > 40 | > 40 | > 40 | > 100 | 25 | 
Cc1ccc2[nH]cc(CCNC(=O)c3ccccc3O)c2c1 | > 100 | > 40 | > 40 | > 40 | > 100 | > 40 | 
NCCc1c[nH]c2ccc(O)cc12 [SEROTONIN] |  |  |  |  |  |  | EC50 [2]: 0.63 µM
O=C(NCCc1c[nH]c2ccc(Cl)cc12)c1ccccc1Nc1ccccc1 | 79.3 |  | 1.34 |  | 62.4 | 0.58 | Ratio IC50 (Homo sapiens): 2.31
CNc1ccccc1C(=O)NCCc1c[nH]c2ccccc12 | > 100 | > 40 | > 40 | > 40 | > 100 | > 40 | 
Cc1cccc(Nc2ccccc2C(=O)NCCc2c[nH]c3ccccc23)c1C | 95.2 |  |  |  | 55.1 | 2.31 | 
O=C(NCCc1c[nH]c2ccccc12)c1ccc(F)cc1O | > 100 | > 40 | > 40 | > 40 | > 100 | > 40 | 
O=C(NCCc1c[nH]c2ccccc12)c1ccccc1O | > 100 | > 40 |  | 26.4 | > 100 | > 40 | 
CN(C)c1ccccc1C(=O)NCCc1c[nH]c2ccc(O)cc12 | > 100 | > 40 |  | > 40 | > 100 | 0.57 | 
O=C(O)c1ccccc1O [SALICYLIC ACID] |  |  | > 40 |  |  | > 40 | Activity [16]: Toxic; Activity (Mus musculus): Active
O=C(NCCc1c[nH]c2ccc(O)cc12)c1ccccc1O | > 100 | > 40 | 1.74 | > 40 | > 100 | 0.8 | Ratio IC50 (Homo sapiens): 2.18
CN(C)c1ccccc1C(=O)NCCc1c[nH]c2ccccc12 | > 100 | > 40 |  | 22.9 | > 100 | > 40 | 

— ChEMBL document CHEMBL4680229, “Design, synthesis and bioactivity study of N-salicyloyl tryptamine derivatives as multifunctional agents for the treatment of neuroinflammation” (Eur J Med Chem, 2020)
